Screening results (PubChem BioAssay)
ARNT TACC3 PPI: ARNT/TACC3 interaction disruption. Q9Y6A5. AlphaScreen His-ARNT PAS-B/GST-TACC3 binding, luminescence; TACC3 fragment carries E629A point mutation. inhibition, % at 9.99 µM. 390,000 compounds, 0.66% hits. AID 623870;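 active = mean inhibition of replicates at least 50% and at least half of replicates each reaching 50%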
CAL PDZ FP-1: inhibitors of human CAL PDZ peptide binding; Q9HD26; purified CAL PDZ, TMR-peptide fluorescence polarization, 1 h; inhibition, % at 24.9 µM; 300,000 compounds, 0.92% hits; AID 602252;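 active = mean inhibition of at least 30% with at least half of replicates also reaching 30%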
GRK2 inh: blocks RNA aptamer binding to human GRK2 | bead flow cytometry, FAM-aptamer displacement from GRK2 | inhibition of aptamer binding, % at 10 µM | 330,000 compounds, 0.59% hits | AID 488847;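 active = inhibition of aptamer binding above 40%, roughly 3 SD of noise, on plates passing a quality check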;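 note: median bead fluorescence of bound FAM aptamer so fluorescent compounds give negative values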
Tn6 DDE FP: disrupts Tn6 cyclic peptide binding to fibrin D-Dimer-E complex | P02675 | inhibition, % at 8.3 µM | 370,000 compounds, 0.21% hits | Fibrin DD(E) TRITC-Tn6 fluorescence polarization displacement | AID 720509;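 active = inhibition above a per-campaign cutoff: mean of compounds within control limits plus 3 SD, cut at about 15% in these data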
Target sequence (P02675 whole entry, looked up): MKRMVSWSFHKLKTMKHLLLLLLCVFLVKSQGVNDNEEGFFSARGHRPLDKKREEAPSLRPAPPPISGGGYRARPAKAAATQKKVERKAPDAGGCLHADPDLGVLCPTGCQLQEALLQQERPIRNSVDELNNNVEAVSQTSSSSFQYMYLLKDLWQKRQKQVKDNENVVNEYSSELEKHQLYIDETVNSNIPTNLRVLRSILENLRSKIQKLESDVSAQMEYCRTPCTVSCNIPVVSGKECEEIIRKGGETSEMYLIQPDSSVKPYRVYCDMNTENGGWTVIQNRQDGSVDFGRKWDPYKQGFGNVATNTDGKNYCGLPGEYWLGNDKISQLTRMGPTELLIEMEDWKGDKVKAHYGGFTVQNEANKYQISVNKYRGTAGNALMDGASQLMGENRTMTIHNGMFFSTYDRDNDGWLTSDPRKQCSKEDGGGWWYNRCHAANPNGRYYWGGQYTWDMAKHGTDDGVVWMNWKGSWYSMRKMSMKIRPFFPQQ
CAL PDZ FP-2: blocks peptide binding to human CAL PDZ domain. purified CAL PDZ, TMR-peptide fluorescence polarization, 1 h. inhibition, % at 20 µM. 330,000 compounds, 0.02% hits;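 active = highest replicate inhibition of at least 40%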
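Material – purified CerCALP PDZ construct · Detection – FP readout, S and P plane fluorescence · Measure – percent inhibition from loss of millipolarization · Controls – unlabelled peptide for full inhibition, DMSO wells as neutral · Probe or stimulus – TMR-labelled reporter peptide T*-PRC34 bound in PDZ groove · Times – 1 h at RT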
Tn7 DDE FP: inhibitors of Tn7 peptide binding to human fibrin DD(E); P02675; FP displacement of FITC-Tn7 peptide from fibrin DD(E); 0% = median of compound wells per plate; 370,000 compounds, 0.13% hits; inhibition, % at 8.3 µM;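 active = inhibition above the mean of compounds falling within the control limits plus 3 SD of them, cut at about 14% in these data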
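Test system: human clot-derived fibrin DD(E) complex / Quantity: 2 µM final DD(E) protein / Incubation: 10 min plus 3 h, room temperature / Measured by: fluorescence polarization / Benchmarks: high control of 10 µM Aha-Tn7 peptide / Replicates: singlicate testing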
DDE Tn6 FP ctr: DD(E)-Tn6 binding inhibition, counter-screen; Fibrin DD(E), TRITC-Tn6 fluorescence polarization displacement; 0% = median of compound wells, not DMSO; shares compounds with Tn6 DDE FP; 680 compounds, 2% hits; inhibition, % at 8.3 µM;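 active = inhibition above the mean of test compounds lying between the control limits plus 3 SD of those, cut at about 14% in these data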
DDE Tn6 confirm: confirmation of inhibitors of Tn6 binding to human fibrin DD(E). inhibition, % at 8.3 µM. 680 compounds, 10% hits. AID 720631. shares compounds with Tn6 DDE FP. FP displacement of TRITC-Tn6 peptide from DD(E); 0% = per-plate median of test wells;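 active = inhibition above the mean of compounds lying within the control limits plus 3 SD, cut at about 16% in these data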
Hits are given with their value; - = inactive; . = not tested or not shown; + = active, no number. Compounds with a hit are over-represented: about 1.8% of the library has one in this group of screens.

SMILES	ARNT TACC3 PPI	CAL PDZ FP-1	GRK2 inh	Tn6 DDE FP	CAL PDZ FP-2	Tn7 DDE FP	DDE Tn6 FP ctr	DDE Tn6 confirm
COc1ccc(NC(=O)Nc2cccc3c2O[C@@H](CN(C)S(=O)(=O)c2ccccc2)[C@@H](C)CN([C@@H](C)CO)C3=O)cc1	-	.	.	.	.	.	.	.
C[C@H](CO)N1C[C@H](C)[C@@H](CN(C)C(=O)Cc2ccccc2)OCCCC[C@H](C)Oc2ccc(NS(=O)(=O)c3cccs3)cc2C1=O	-	.	.	.	.	.	.	.
COc1ccc(-n2c(=S)[nH]c3cc(C(=O)Nc4ccc(OC)c(OC)c4)ccc3c2=O)cc1	-	-	-	17	-	-	-	-
Cc1nn(-c2ccc(F)cc2)c2sc(C(=O)O)cc12	-	-	-	-	-	-	.	.
O=C(c1ccc(Br)cc1)N1CCN(S(=O)(=O)c2ccccc2)CC1	-	.	-	16	-	-	-	-
COC(=O)COC(=O)c1ccc(Oc2nc(OC)nc(N(C)C)n2)cc1	-	-	-	21	-	-	-	-
CCOC(=O)C1(C)C=C(Nc2ccc(O)cc2)C(=O)N1c1ccc(O)cc1 (stereo not drawn)	-	-	-	24	-	-	-	-
CO[C@H]1CC[C@H]2CCOc3ccc(C#N)cc3C(=O)N(C)C[C@H](c3ccccc3)CC(=O)N(C)C[C@H]1O2	-	.	.	.	.	.	.	.
Cc1cc(NC(=O)COC(=O)c2ccc([N+](=O)[O-])cc2Cl)no1	.	-	-	98	-	-	-	-
C[C@H](CO)N1C[C@H](C)[C@H](CN(C)C(=O)c2ccccc2)Oc2ncc(/C=C/c3ccccc3)cc2C1=O	-	.	.	.	.	.	.	.
Cc1cc(C(=O)COc2cc(F)ccc2[N+](=O)[O-])c(C)n1C1CC1	-	-	-	16	-	-	-	-
CCOc1ccccc1NC(=O)CCC(=O)Nc1ccccc1OCC	-	-	-	-	-	-	.	.
COc1ccc(-n2nc(C(=O)NCC(=O)NC(C)C)c3ccccc3c2=O)c(OC)c1	-	-	-	-	-	-	.	.
O=C(Cc1cccs1)Nc1cccc(-c2nc3cc4ccccc4cc3[nH]2)c1	-	-	-	144	-	-	-	34
Cc1cc2ncc(S(=O)(=O)c3ccccc3)c(N)n2n1	-	-	-	-	-	-	.	.
O=C(NC1CC1)c1cccc2c1C(=O)c1ccc(N3CCC(N4CCCCC4)CC3)cc1S2(=O)=O	.	.	.	18	.	-	-	-
COc1ccc(CNC(=O)O[C@H]2CC[C@@]34CCCN3C(=O)CCC[C@H]4C2)cc1OC	.	.	.	-	.	-	.	.
CC(C)C(=O)NCCc1nc2ccccc2n1CCOc1ccccc1	-	-	-	15	-	-	-	-
CCCCC(CC)C(=O)N1CCN(C(=O)c2ccco2)CC1 (stereo not drawn)	-	-	-	17	-	-	-	-
Cc1nn(-c2ccccc2)c2sc(C(=O)NCc3ccc(F)cc3)cc12	.	.	.	32	.	-	-	-
COc1ccccc1NC(=O)N1CCCCN2[C@@H](CO)[C@H](c3ccc(-c4ccccc4)cc3)[C@@H]2C1	-	.	.	.	.	.	.	.
COc1ccccc1NC(=O)N1C[C@@H](C)[C@H](OC)CN(C)C(=O)c2ccc(NC(=O)c3ccccn3)cc2OC[C@H]1C	-	.	.	.	.	.	.	.
O=c1[nH]nc(CNc2ccc(O)cc2)c2ccccc12	-	-	-	16	-	-	-	-
N#Cc1ccc(NC(=O)CSc2n[nH]c(=O)n2C2CC2)cc1	-	-	-	16	-	-	-	-
CCC(=O)NC(Nc1sc2c(c1C(=O)OC)CCN(C)C2)(C(F)(F)F)C(F)(F)F	-	-	-	17	-	-	-	-
SMILES	ARNT TACC3 PPI	CAL PDZ FP-1	GRK2 inh	Tn6 DDE FP	CAL PDZ FP-2	Tn7 DDE FP	DDE Tn6 FP ctr	DDE Tn6 confirm
O=C(CSc1nnc(CNC(=O)c2ccco2)o1)NC1CCCC1	-	-	-	16	-	-	-	-
Cc1ccccc1NC(=O)c1sc(NC(=O)COc2ccccc2)c(C#N)c1C	-	-	-	-	-	-	.	.
COCCCNc1nc2c(c(=O)[nH]c(=O)n2C)n1CC(O)COc1ccccc1C (stereo not drawn)	-	-	-	17	-	-	-	-
O=c1[nH]nc(Cc2ccc(Cl)cc2)c2ccccc12	-	-	-	15	-	-	-	-
CCOc1ccc(OCC)c(S(=O)(=O)n2cnc(C)c2)c1	-	-	-	16	-	-	-	-
CCCN1C[C@H](C)[C@H](OC)CN(C)C(=O)c2cc(NS(=O)(=O)CC)ccc2OC[C@H]1C	-	.	.	.	.	.	.	.
CC1CCC(NC(=O)C2CCC(CNc3c(N4CCCCC4)c(=O)c3=O)CC2)CC1 (stereo not drawn)	-	-	-	17	-	-	-	-
COC(=O)[C@]12C=CCN1[C@H](c1ccccc1)c1c(c3ccccc3n1S(=O)(=O)c1ccc(C)cc1)C2	.	.	.	19	.	-	-	-
NC1=Nc2cccc3cccc1c23	-	-	-	38	-	-	-	46
COc1ccc(S(=O)(=O)CCC(=O)Nc2c(C)cccc2C)cc1	-	-	-	-	-	-	.	.
C[C@@H]1CN([C@H](C)CO)C(=O)c2cc(NS(=O)(=O)c3cccs3)ccc2O[C@H]1CN(C)Cc1ccc(Cl)c(Cl)c1	-	.	.	.	.	.	.	.
Cc1cc(C)c2c(N)c(C(=O)Nc3ccccc3Cl)sc2n1	.	.	.	18	.	-	-	-
CC(=O)Nc1sc2c(c1-c1nc3ccccc3s1)CCOC2	.	.	.	16	.	-	-	-
Cc1cc(C(=O)COc2ccc([N+](=O)[O-])cc2)c(C)n1C1CC1	-	-	-	-	-	-	.	.
Nc1nnc(CCC2CCCCC2)s1	-	-	-	17	-	-	-	-
C[C@@H]1CN([C@H](C)CO)C(=O)c2cc(NC(=O)c3ccncc3)ccc2O[C@@H](C)CCCCO[C@H]1CN(C)C(=O)Nc1ccc2c(c1)OCO2	-	.	.	.	.	.	.	.
CCn1nnnc1SCC(=O)Nc1nc(C)c(C)s1	-	-	-	16	-	-	-	-
O=C(COC(=O)c1ccccc1Nc1ccccc1)c1ccccc1	-	-	-	-	-	-	.	.
COC(=O)c1ccc(Cn2c(C)c(C(=O)NCc3cccc(C(F)(F)F)c3)sc2=O)o1	.	.	.	17	.	-	-	-
Cc1cccc(NS(=O)(=O)c2ccc3[nH]c(=O)cc(C(=O)OC(C)C(=O)Nc4ccc([N+](=O)[O-])cc4)c3c2)c1 (stereo not drawn)	-	-	-	50	-	-	-	-
O=C(NCCc1c[nH]c2ccccc12)c1ccc2c(c1)ncn2C1CCCCC1	.	.	.	-	.	-	.	.
